According to publication PMC5161575 (Nature, 2016):
Like-named read-outs stand apart in the source and are kept apart here.

Columns and labels:
[1] = target: KSR2 in purified KSR2-MEK1 complexes (Homo sapiens, UniProt Q6VAB6); assay: ATP^biotin probe-labelling competition; format: binding
[2] = tested on: Phospho-AMPK in HCT116 cells; assay: phospho-AMPK western blot; format: cell-based; details: co-treatment with trametinib, 48 h
Outline: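 HCT116 cells received test compound and/or a MEK inhibitor for 48 h. Lysates were western blotted for phospho-AMPK, phospho-ERK and total MEK, with primary antibodies overnight in 5% BSA TBS-T. Signal was detected by chemiluminescence on a CCD imager, and band intensities were quantified.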

[3] = tested on: BRAF(V600E)-induced MAPK activation in 293H cells; assay: BRAF; format: cell-based; details: 5 μM, 2 h
Outline: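 They were then exposed for 2 h to DMSO or 5μM test compound, alongside a reference RAF inhibitor. Cells were collected and western blotted for phospho-MEK1/2 (Ser218/Ser222) and phospho-ERK1/2 (T202/Y204). Primary antibodies were applied overnight in 5% BSA TBS-T.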

[4] = tested on: KSR-stimulated MEK and ERK phosphorylation in 293H cells; assay: KSR-driven MAPK signalling reconstitution; format: cell-based; details: 5 μM, 2 h
[5] = tested on: MEK phosphorylation by BRAF or CRAF; assay: RAF phosphorylation assay of KSR2-MEK1 or MEK1 in vitro; format: biochemical; details: KSR absent or KSR2(A690F) mutant; compound 1 μM
[6] = target: MEK phosphorylation by BRAF or CRAF (Homo sapiens, UniProt Q6VAB6); assay: as above; format: biochemical; details: KSR2-MEK1; compound 1 μM
[7] = tested on: ERK phosphorylation in HCT-116 cells; assay: phospho-ERK western blot; format: cell-based; details: APS-2-79 treatment
BRAF(F667E) + KSR2:MEK1 = BRAF(F667E) + KSR2:MEK1 (Homo sapiens, UniProt Q6VAB6); assay: bio-layer inferometry; format: binding; details: compound 25 μM
MEK1 = MEK1 (Oryctolagus cuniculus, UniProt P29678); assay: ATP^biotin probe-labelling competition; format: binding, rabbit; details: read-out: IC50 (ATP), MEK1; free ATP vs 2 μM ATP^biotin, KSR2-MEK1 complexes
Outline: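 The probe transfers desthio-biotin onto active-site lysines of both KSR2 and MEK1. Biotin, total MEK and total KSR detected by western blot, giving probe-labelling versus ATP level for each partner.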

MEK1 (1-393) = MEK1 (1-393) (rabbit, UniProt P29678 1-393); assay: BLI
KSR2(KD):MEK1 complex = KSR2(KD):MEK1 complex (human | rabbit, UniProt Q6VAB6 634-950; P29678 1-393); assay: BLI

COc1cc2ncnc(Nc3ccc(Oc4ccccc4)cc3)c2cc1OC.Cl [APS-1-68-2, 6,7-Dimethoxy-N-(4-phenoxyphenyl)quinazolin-4-amine hydrochloride]
KSR2-MEK1 probe competition (in words) [1]: competitor of probe-labelling

COc1ccc(Nc2ncnc3cc(OC)c(OC)cc23)cc1.Cl [APS-1-70-1, 6,7-Dimethoxy-N-(4-methoxyphenyl)quinazolin-4-amine hydrochloride]
KSR2-MEK1 probe competition (in words) [1]: greatly diminished competition

COc1cc2ncnc(Nc3ccc(O)cc3)c2cc1OC.Cl [APS-1-82-1, 4-((6,7-Dimethoxyquinazolin-4-yl)amino)phenol hydrochloride]
KSR2-MEK1 probe competition (in words) [1]: greatly diminished competition

COc1cc2ncnc(Nc3ccc(OCc4ccccc4)cc3)c2cc1OC.O=C(O)C(F)(F)F [APS-2-12, N-(4-(Benzyloxy)phenyl)-6,7-dimethoxyquinazolin-4-amine 2,2,2-trifluoroacetate]
KSR2-MEK1 probe competition (in words) [1]: diminished

COc1cc2nccc(Nc3ccc(Oc4ccccc4)cc3)c2cc1OC.Cl [APS-2-16, 6,7-Dimethoxy-N-(4-phenoxyphenyl)quinolin-4-amine hydrochloride]
KSR2-MEK1 probe competition (in words) [1]: moderately tolerated

COc1cc2ncnc(Nc3ccc(Oc4ccccc4)cc3C)c2cc1OC.O=C(O)C(F)(F)F [APS-2-79, 6,7-Dimethoxy-N-(2-methyl-4-phenoxyphenyl)quinazolin-4-amine 2,2,2-trifluoroacetate]
Phospho-AMPK [2]: remains unchanged | BRAF(V600E)-induced MAPK activation [3]: does not affect | KSR-stimulated MEK and ERK phosphorylation ([4]; KSR(A690F) mutant): significantly diminished the activity | KSR-stimulated MEK and ERK phosphorylation ([4]; wild-type KSR): suppressed | MEK phosphorylation by RAF [5]: inactive | KSR-stimulated MEK phosphorylation by RAF [6]: markedly reduced | enhancement in the IC90 of trametinib on ERK phosphorylation [7]: twofold enhancement | assembly of BRAF(F667E) and KSR2-MEK1 (in words) (BRAF(F667E) + KSR2:MEK1): did not associate

COc1cc2/c(=N/c3ccc(Oc4ccccc4)cc3)ncn(C)c2cc1OC [APS-3-6, (Z)-N-(6,7-Dimethoxy-1-methylquinazolin-4(1H)-ylidene)-4-phenoxyaniline]
KSR2-MEK1 probe competition (in words) [1]: greatly diminished

COc1cc2ncnc(Nc3ccc(Oc4ccccc4)c(C)c3C)c2cc1OC.Cl [APS-3-77, N-(2,3-Dimethyl-4-phenoxyphenyl)-6,7-dimethoxyquinazolin-4-amine hydrochloride]
IC50 [1]: > 10 µM | KSR2-MEK1 probe competition (in words) [1]: essentially inactive | assembly of BRAF(F667E) and KSR2-MEK1 (in words) (BRAF(F667E) + KSR2:MEK1): did not impede

Nc1ncnc2c1ncn2[C@@H]1O[C@H](COP(=O)(O)OP(=O)(O)OP(=O)(O)O)[C@@H](O)[C@H]1O [ATP, reference compound]
IC50 ([1]; read-out: IC50 (ATP), KSR2, free ATP vs 2 μM ATP^biotin, KSR2-MEK1 complexes): 86 µM | IC50 (MEK1): 133 µM

B1: B-RAF (modified variant for high-yield expression in E. coli) (enzyme)
chain: RDSSDDWEIPDGQITVGQRIGSGSFGTVYKGKWHGDVAVKMLNVTAPTPQQLQAFKNEVGVLRKTRHVNILLFMGYSTKPQLAIVTQWCEGSSLYHHLHASETKFEMKKLIDIARQTARGMDYLHAKSIIHRDLKSNNIFLHEDNTVKIGDFGLATVKSRWSGSHQFEQLSGSILWMAPEVIRMQDSNPYSFQSDVYAFGIVLYELMTGQLPYSNINNRDQIIFMVGRGSLSPDLSKVRSNCPKRMKRLMAECLKKKRDERPSFPRILAEIEELARELSG
modifications: biotinylated with EZ-Link Sulfo-NHS-Biotin
Kd (MEK1 (1-393)): 0.051 µM

B2: B-RAF(F667E) (in the modified variant for E. coli expression) (enzyme)
chain: RDSSDDWEIPDGQITVGQRIGSGSFGTVYKGKWHGDVAVKMLNVTAPTPQQLQAFKNEVGVLRKTRHVNILLFMGYSTKPQLAIVTQWCEGSSLYHHLHASETKFEMKKLIDIARQTARGMDYLHAKSIIHRDLKSNNIFLHEDNTVKIGDFGLATVKSRWSGSHQFEQLSGSILWMAPEVIRMQDSNPYSFQSDVYAFGIVLYELMTGQLPYSNINNRDQIIEMVGRGSLSPDLSKVRSNCPKRMKRLMAECLKKKRDERPSFPRILAEIEELARELSG
modifications: biotinylated with EZ-Link Sulfo-NHS-Biotin
Kd (KSR2(KD):MEK1 complex): 1.99 µM
